Activity calls are given as the source filed them.
Columns and labels:
Type in all cases: cell-based
[1] = target: T1, Toll-like receptor 8 (Homo sapiens) (UniProt Q9NR97); experiment: Agonist activity at TLR8 in human PBMC assessed as induction of myeloid dendritic cell maturation by measuring CD80 level at 0.1 uM after 6 hrs by flow cytometry
T1 sequence (whole entry): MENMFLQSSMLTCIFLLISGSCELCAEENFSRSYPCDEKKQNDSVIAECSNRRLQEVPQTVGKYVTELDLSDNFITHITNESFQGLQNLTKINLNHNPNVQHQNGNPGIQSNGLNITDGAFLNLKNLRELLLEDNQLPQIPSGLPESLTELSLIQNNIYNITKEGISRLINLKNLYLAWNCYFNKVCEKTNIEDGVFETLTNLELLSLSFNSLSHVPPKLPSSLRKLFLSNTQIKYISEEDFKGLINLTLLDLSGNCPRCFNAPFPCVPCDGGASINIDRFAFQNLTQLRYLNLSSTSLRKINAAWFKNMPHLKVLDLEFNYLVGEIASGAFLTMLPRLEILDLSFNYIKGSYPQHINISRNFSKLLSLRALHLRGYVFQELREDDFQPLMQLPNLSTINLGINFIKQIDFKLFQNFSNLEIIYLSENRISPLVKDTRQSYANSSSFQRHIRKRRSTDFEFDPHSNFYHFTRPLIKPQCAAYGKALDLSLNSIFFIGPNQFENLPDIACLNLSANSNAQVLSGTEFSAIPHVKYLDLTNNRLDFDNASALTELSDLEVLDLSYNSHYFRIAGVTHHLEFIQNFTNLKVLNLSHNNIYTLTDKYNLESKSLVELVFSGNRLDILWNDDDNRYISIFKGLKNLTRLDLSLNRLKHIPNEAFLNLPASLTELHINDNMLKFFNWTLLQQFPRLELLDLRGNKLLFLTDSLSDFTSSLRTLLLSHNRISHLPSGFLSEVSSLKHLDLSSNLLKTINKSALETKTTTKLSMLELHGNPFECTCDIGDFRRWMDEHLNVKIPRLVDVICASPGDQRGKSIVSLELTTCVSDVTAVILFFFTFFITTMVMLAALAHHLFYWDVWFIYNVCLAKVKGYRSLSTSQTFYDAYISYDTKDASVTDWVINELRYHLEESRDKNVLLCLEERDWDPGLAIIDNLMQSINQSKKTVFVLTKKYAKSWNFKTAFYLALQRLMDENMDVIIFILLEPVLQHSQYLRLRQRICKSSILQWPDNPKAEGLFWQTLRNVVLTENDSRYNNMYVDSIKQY
In short: (§1)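 hPBMCs stimulated 6 h at a single 0.1 μM dose; HLA-DR, MHC-I, CD80 and CD86 on mDCs and pDCs measured by flow cytometry, expressed as fold change versus unstimulated cells. Mean ± SD of three independent experiments in three different donors.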

[2] = target: Toll-like receptor 3 (Homo sapiens) (UniProt O15455); experiment: Agonist activity at human TLR3 expressed in HEK293 cells by SEAP reporter gene assay
Toll-like receptor 3 (Homo sapiens), sequence (O15455 whole entry): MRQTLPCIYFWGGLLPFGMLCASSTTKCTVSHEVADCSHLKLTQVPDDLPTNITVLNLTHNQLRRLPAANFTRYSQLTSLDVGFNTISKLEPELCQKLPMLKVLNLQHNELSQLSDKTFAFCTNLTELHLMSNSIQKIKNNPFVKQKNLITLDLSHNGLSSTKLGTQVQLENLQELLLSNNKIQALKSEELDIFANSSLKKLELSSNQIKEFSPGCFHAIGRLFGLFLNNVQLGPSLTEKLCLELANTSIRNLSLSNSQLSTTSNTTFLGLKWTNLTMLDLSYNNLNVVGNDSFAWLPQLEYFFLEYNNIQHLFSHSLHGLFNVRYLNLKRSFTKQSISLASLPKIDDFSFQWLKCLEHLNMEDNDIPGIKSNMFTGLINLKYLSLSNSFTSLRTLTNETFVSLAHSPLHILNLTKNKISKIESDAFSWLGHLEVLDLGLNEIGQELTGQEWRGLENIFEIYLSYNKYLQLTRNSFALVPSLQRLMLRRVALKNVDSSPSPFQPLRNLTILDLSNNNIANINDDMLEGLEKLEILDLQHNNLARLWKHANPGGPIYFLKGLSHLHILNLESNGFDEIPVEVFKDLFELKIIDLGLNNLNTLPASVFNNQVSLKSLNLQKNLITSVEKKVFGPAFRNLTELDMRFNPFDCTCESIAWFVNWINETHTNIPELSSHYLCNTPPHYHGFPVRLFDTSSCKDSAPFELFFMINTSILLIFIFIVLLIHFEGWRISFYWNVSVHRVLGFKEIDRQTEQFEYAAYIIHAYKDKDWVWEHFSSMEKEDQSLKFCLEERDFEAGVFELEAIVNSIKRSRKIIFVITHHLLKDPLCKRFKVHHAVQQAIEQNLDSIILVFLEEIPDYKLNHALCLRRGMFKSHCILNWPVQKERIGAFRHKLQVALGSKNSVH

[3] = target: T2, Toll-like receptor 7 (Homo sapiens) (UniProt Q9NYK1); experiment: Agonist activity at TLR7 in human PBMC assessed as induction of plasmacytoid dendritic cell maturation by measuring CD86 level at 0.1 uM after 6 hrs by flow cytometry; in short: as §1
T2 sequence (whole entry): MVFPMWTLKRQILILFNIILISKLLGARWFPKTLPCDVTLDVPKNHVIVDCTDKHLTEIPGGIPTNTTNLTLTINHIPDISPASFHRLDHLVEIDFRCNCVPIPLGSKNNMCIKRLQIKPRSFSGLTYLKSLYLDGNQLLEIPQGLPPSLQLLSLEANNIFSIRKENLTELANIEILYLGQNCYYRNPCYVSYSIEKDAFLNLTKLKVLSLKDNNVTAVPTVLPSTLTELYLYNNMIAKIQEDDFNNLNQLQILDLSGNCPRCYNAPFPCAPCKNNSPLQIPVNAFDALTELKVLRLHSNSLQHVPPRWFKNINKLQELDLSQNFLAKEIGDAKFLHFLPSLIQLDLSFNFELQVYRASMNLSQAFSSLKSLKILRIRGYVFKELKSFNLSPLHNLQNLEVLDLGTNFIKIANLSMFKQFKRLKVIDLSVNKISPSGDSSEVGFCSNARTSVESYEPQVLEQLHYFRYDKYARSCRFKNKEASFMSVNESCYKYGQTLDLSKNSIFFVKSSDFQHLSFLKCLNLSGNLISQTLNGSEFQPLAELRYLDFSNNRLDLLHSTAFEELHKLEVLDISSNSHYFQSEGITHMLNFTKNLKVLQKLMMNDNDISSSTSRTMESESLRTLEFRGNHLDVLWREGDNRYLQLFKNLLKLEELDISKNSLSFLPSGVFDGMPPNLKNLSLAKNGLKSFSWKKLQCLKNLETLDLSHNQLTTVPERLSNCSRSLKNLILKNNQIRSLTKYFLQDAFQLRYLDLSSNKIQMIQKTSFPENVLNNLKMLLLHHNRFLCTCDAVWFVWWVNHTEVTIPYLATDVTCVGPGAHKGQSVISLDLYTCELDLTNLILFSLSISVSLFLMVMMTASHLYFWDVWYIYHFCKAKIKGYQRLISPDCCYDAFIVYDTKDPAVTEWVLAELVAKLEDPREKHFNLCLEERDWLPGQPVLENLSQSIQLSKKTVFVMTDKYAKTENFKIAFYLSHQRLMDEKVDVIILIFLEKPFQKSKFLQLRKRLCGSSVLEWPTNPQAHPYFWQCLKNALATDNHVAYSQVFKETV

[4] = target: T1, Toll-like receptor 8 (Homo sapiens); experiment: Agonist activity at TLR8 in human PBMC assessed as induction of myeloid dendritic cell maturation by measuring HLA-DR level at 0.1 uM after 6 hrs by flow cytometry; in short: as §1
[5] = target: T2, Toll-like receptor 7 (Homo sapiens); experiment: Agonist activity at TLR7 in human PBMC assessed as induction of plasmacytoid dendritic cell maturation by measuring MHC-1 level at 0.1 uM after 6 hrs by flow cytometry; in short: as §1
[6] = target: T1, Toll-like receptor 8 (Homo sapiens); experiment: Agonist activity at TLR8 in human PBMC assessed as induction of myeloid dendritic cell maturation by measuring MHC-1 level at 0.1 uM after 6 hrs by flow cytometry; in short: as §1

Measured: Activity

Nc1nc(OCCCCO)nc2c1[nH]c(=O)n2CC1CCNCC1
inactive: [1] | [2] | [3] | [4] | [5] | [6]

Source: ChEMBL document CHEMBL4627265, “Optimization of 8-oxoadenines with toll-like-receptor 7 and 8 activity” (Bioorg Med Chem Lett, 2020)
